According to ChEMBL document CHEMBL3414544, “PAINS in the assay: chemical mechanisms of assay interference and promiscuous enzymatic inhibition observed during a sulfhydryl-scavenging HTS” (J Med Chem, 2015):
Calls of active or inactive are those of the source.

What was measured:
[1] = target: T1, Histone acetyltransferase RTT109 (Saccharomyces cerevisiae (strain ATCC 204508 / S288c) (Baker's yeast), UniProt Q07794); experiment: Inhibition of Vps75-stimulated recombinant Saccharomyces cerevisiae histone acetyltransferase Rtt109 using Asf1-dH3-H4 as substrate assessed as coenzyme A production after 45 mins by CPM based HTS assay; settings: read-out: IC50
T1 sequence (Q07794 whole entry): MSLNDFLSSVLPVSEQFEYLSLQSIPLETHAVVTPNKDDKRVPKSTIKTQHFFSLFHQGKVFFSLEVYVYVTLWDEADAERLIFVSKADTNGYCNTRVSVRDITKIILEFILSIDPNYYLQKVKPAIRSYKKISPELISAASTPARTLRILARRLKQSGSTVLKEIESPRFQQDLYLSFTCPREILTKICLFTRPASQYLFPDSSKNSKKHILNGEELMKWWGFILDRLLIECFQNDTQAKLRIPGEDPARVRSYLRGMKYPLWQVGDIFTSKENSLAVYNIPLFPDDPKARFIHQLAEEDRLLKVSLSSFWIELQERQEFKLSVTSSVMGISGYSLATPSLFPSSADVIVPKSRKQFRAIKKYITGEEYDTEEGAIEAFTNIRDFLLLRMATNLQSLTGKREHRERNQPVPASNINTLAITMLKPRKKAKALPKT
Method in brief: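 Recombinant Rtt109–Vps75 at 50 nM, with Asf1–dH3–H4 as substrate and acetyl-CoA as acetyl donor. Buffer contained freshly prepared 0.01% Triton X-100. The CoA product was detected by fluorescence of its CPM adduct. Plates had Z′ ≥0.5. IC50 came from a four-parameter variable-slope fit.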

[2] = target: T2, Histone acetyltransferase RTT109 (Saccharomyces cerevisiae (strain ATCC 204508 / S288c) (Baker's yeast)) (UniProt Q07794); experiment: Inhibition of Vps75-stimulated recombinant Saccharomyces cerevisiae histone acetyltransferase Rtt109 assessed as H3K56 acetylated product at […] after 45 mins by Slot bolt inhibiton assay
T2 sequence (whole entry): T1 sequence (Q07794 whole entry)

[3] = Fluorescence quenching in HTS buffer with 20 uM 7-diethylamino-3-(4'-maleimidyl-phenyl)-4-methylcoumarin assessed as fluorescence signal reduction at 10 uM after 10 mins; assay type: physicochemical
[4] = target: T2, Histone acetyltransferase RTT109 (Saccharomyces cerevisiae (strain ATCC 204508 / S288c) (Baker's yeast)); experiment: Inhibition of Vps75-stimulated recombinant Saccharomyces cerevisiae histone acetyltransferase Rtt109 assessed as H3K27 acetylated product at […] after 45 mins by Slot bolt inhibiton assay
[5] = Fluorescence quenching in HTS buffer assessed as fluorescence signal reduction at 10 uM after 10 mins; assay type: physicochemical
[6] = Fluorescence quenching in HTS buffer with […] CoA assessed as fluorescence signal reduction at 10 uM after 10 mins; assay type: physicochemical
[7] = Fluorescence quenching assessed as fluorescence signal reduction at 10 uM after 10 mins; assay type: physicochemical
Method in brief: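 CPM (20 μM final) and CoA (5 μM final) reacted to completion in assay buffer (stable plateau, usually ~5 min); adduct solution added to wells preplated with compound; shaken 5 min, equilibrated 5 min at room temperature; fluorescence intensity read as percent signal reduction versus DMSO controls. Flagged as quencher at >20% signal reduction at 10 μM final compound.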

| Structure (SMILES) | IC50 [1] [µM] | Activity [2] | Activity [3] | Activity [4] | Activity [5] | Activity [6] | Activity [7] |
| --- | --- | --- | --- | --- | --- | --- | --- |
| O=[N+]([O-])c1cccc(S(=O)(=O)Nc2cc(Br)c(O)c3ccccc23)c1 | 5.4 | Active | Not Active | Active | Not Active | Not Active | Not Active |
| O=S(=O)(C[n+]1sc(Nc2ccccc2)nc1-c1ccccc1)c1ccc2ccccc2c1.[Br-] | 28 | inactive | Not Active | inactive | Not Active | Not Active | Not Active |
| O=S(=O)(Nc1cc(Sc2nc[nH]n2)c(O)c2ccccc12)c1ccccc1 | 1.4 | Active | Not Active | Active | Not Active | Not Active | Not Active |
| O=C1CC(Sc2nncn2-c2ccccc2)C(=O)N1c1cc(Cl)cc(Cl)c1 (stereo not given) | 16 | Active | Not Active | Active | Not Active | Not Active | Not Active |
| O=C1CC(Sc2nc[nH]n2)C(=O)N1c1ccccc1 (stereo not given) | 15 | Active | Not Active | Active | Not Active | Not Active | Not Active |
| O=[N+]([O-])c1ccc(Sc2nnc[nH]2)c2nsnc12 | 1.7 | Active | Not Active | Active | Not Active | Not Active | Not Active |
| O=C1C=CC(=O)N1c1cccc(F)c1 | 6.1 | Active | Not Active | Active | Not Active | Not Active | Not Active |
| O=C1C=CC(=O)N1c1ccc2ccccc2c1 | 3.6 | Active | Not Active | Active | Not Active | Not Active | Not Active |
| COc1ccc(Nc2nc(-c3ccc(OC)cc3)[n+](CS(=O)(=O)c3ccc(C)cc3)s2)cc1.O=S(=O)([O-])O | 2.7 | Active | Not Active | Active | Not Active | Not Active | Not Active |
| Cn1c(CN2CCOCC2)nnc1Sc1ccc([N+](=O)[O-])c2nonc12 | 1.8 | Active | Not Active | Active | Not Active | Not Active | Not Active |
| Cc1ccc(N2C(=O)CC(Sc3nnc(-c4ccccc4O)o3)C2=O)cc1 (stereo not given) | 50 | Active | Not Active | Active | Not Active | Not Active | Not Active |
| O=S(=O)(Nc1cc(Sc2cccc3cccnc23)c(O)c2ccccc12)c1ccccc1 | 2.4 | Active | Not Active | Active | Not Active | Not Active | Not Active |
| O=C1C=CC(=O)N1c1ccc(Br)cc1 | 3 | Active | Not Active | Active | Not Active | Not Active | Not Active |
| Nc1ncnc2[nH]c(Sc3c([N+](=O)[O-])cc(Br)c4nsnc34)nc12 | 3.2 | Active | Not Active | Active | Not Active | Not Active | Not Active |
| [Br-].c1ccc(CNc2nc(-c3ccccc3)[n+](-c3ccccc3)s2)cc1 | 2.4 | Active | Not Active | Active | Not Active | Not Active | Not Active |
| CC(C)c1ccc(S(=O)(=O)Nc2ccc(O)c(Sc3nc[nH]n3)c2)cc1 | 200 | inactive | Not Active | inactive | Not Active | Not Active | Not Active |
| COc1ccc(-c2nnc(Sc3ccc([N+](=O)[O-])c4nonc34)[nH]2)cc1 | 2.3 | Active | Not Active | Active | Not Active | Not Active | Not Active |
| O=[N+]([O-])c1c(Sc2ncnc3[nH]cnc23)cc(Cl)c2nsnc12 | 2.2 | Active | Not Active | Active | Not Active | Not Active | Not Active |
| O=[N+]([O-])c1c(SCc2ccccc2)cc(Cl)c2nonc12 | 1.7 | Active | Not Active | Active | Not Active | Not Active | Not Active |
| O=[N+]([O-])c1ccc2nonc2c1Sc1nc2ccccc2[nH]1 | 3.4 | Active | Not Active | Active | Not Active | Not Active | Not Active |
| O=C(O)CSc1cc(Cl)c2nonc2c1[N+](=O)[O-] | 17 | Active | Not Active | Active | Not Active | Not Active | Not Active |
| O=[N+]([O-])c1cccc(S(=O)(=O)Nc2cc(SCc3ccccc3)c(O)c3ccccc23)c1 | 2 | Active | Not Active | Active | Not Active | Not Active | Not Active |
| COc1ccc(N2C(=O)C=CC2=O)cc1 | 9.2 | Active | Not Active | Active | Not Active | Not Active | Not Active |
| CN(CCO)c1cc(Sc2nnc(-c3ccccc3)o2)c2nonc2c1[N+](=O)[O-] | 5.3 | Active | Not Active | Active | Not Active | Not Active | Not Active |
| Cc1ccc(S(=O)(=O)Nc2cc(Sc3nnnn3-c3ccccc3)c(O)c3ccccc23)cc1 | 8.6 | Active | Not Active | Active | Not Active | Not Active | Not Active |
